The source of these data is ChEMBL document CHEMBL5038600, “Discovery of M-1121 as an Orally Active Covalent Inhibitor of Menin-MLL Interaction Capable of Achieving Complete and Long-Lasting Tumor Regression” (J Med Chem, 2021).

One data set deals with T1, Menin (Homo sapiens) (UniProt O00255).
T1 sequence (whole entry): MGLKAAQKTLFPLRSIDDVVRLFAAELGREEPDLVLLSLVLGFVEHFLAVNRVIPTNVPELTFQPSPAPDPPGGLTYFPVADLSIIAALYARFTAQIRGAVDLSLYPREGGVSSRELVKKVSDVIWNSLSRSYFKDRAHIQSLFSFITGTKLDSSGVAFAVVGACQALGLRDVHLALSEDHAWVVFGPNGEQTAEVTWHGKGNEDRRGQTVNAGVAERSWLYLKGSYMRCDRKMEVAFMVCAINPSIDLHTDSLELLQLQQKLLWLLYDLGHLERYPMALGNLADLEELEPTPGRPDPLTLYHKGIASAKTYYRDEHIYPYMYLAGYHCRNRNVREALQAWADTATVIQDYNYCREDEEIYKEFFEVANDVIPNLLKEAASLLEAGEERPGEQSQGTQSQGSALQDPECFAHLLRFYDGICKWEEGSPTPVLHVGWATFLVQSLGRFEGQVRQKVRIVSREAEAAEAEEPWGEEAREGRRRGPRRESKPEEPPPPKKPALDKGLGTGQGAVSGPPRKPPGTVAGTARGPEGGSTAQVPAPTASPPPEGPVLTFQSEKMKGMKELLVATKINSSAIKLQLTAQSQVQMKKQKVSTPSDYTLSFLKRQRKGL
The experiment in a line: Binding affinity to recombinant human menin protein assessed as covalent complex formation incubated for 1 hrs by LC/MS analysis. More on the design: concentration or dose not given beside the values. Put shortly:
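Menin (25 mg/mL in 25 mM Tris pH 8.0, 150 mM NaCl, 5 mM DTT) incubated with compound at a 1:1.2 protein:compound molar ratio for 1 h or overnight at 4 °C. Diluted to 1 mg/mL, then reverse-phase C4 LC with a 5–100% MeCN/0.2% formic acid gradient and Q-TOF mass spectrometry to detect the covalent adduct.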

Data set [1] is described as follows: Clearance in C57BL/6 mouse at 1 mg/kg, iv. The settings on record: in vivo. Type of data set: ADME, organism-based. The essentials: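 Female C57BL/6 mice, single IV dose of 1 mg/kg given as a solution in 10% NMP, 10% Solutol HS15 and 80% saline. Parameters come from the plasma concentration–time profile.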
The next data set deals with SEM cells. The experiment in a line: Anti-proliferative activity against human SEM cells harboring MLL/AF4 fusion protein assessed as cell growth inhibition measured after 4 days by Cell Titre Glo Luminescent Cell viability assay. Type of data set: functional, cell-based. As to conditions: 96 h. The essentials: (§1)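 Leukemia lines plated in triplicate in RPMI 1640 at 37 °C, 5% CO2. 9-point dose response from 10 μM top concentration with 1:3 serial dilutions, 0.1% DMSO final; DMSO vehicle control column. Cellular ATP read by CellTiter-Glo at day 0 and after 4 days. Averages from three independent experiments.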

For a further data set, the system named is KOPN-8. Put plainly: Anti-proliferative activity against human KOPN-8 cells harboring MLL/ENL fusion protein assessed as cell growth inhibition measured after 4 days by Cell Titre Glo Luminescent Cell viability assay. Type of data set: functional, cell-based. The settings on record: KOPN-8, 96 h. Put shortly: as §1
A further data set deals with RS4-11. The experiment in a line: Anti-proliferative activity against human RS4-11 cells harboring MLL/AF4 fusion protein assessed as cell growth inhibition measured after 4 days by Cell Titre Glo Luminescent Cell viability assay. Type of data set: functional, cell-based. As to conditions: RS4-11, 96 h. The essentials:
as §1

Another data set concerns HL-60. The experiment in a line: Anti-proliferative activity against human HL-60 cells harboring MLL wild-type protein assessed as cell growth inhibition measured after 4 days by Cell Titre Glo Luminescent Cell viability assay. As to conditions: HL-60, 96 h. Type of data set: functional, cell-based. The essentials: as §1
Data set [2] deals with MV4-11. Put plainly: Suppression of HOXA9 gene expression in human MV4-11 cells at 10 nM measured after 24 hrs by qRT-PCR analysis. It counts as functional, cell-based. (In general: Real-time PCR tracks product formation cycle by cycle.)
Data set [3] in a line: Protein binding in human plasma at 1 uM incubated for 5 hrs by liquid chromatography-tandem mass spectrometry. It counts as ADME, cell-free. Put shortly:
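Equilibrium dialysis: plasma spiked at 1 μM against dialysis buffer, shaken 5 h at 37 °C, with warfarin and quinidine (1 μM) as controls. Samples matrix-matched, quenched with acetonitrile containing imipramine internal standard, and analysed by LC-MS/MS. Percent bound computed from peak area ratios.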

The subject of data set [4] is MV4-11. The experiment in a line: Anti-tumor activity against luciferase-tagged human MV4-11 cells xenografted in NCG mouse assessed as induction of CD11b protein in human CD45+ cells at 150 mg/kg, po administered daily for 4 days measured after 48 hrs by qRT-PCR analysis. It counts as functional, organism-based. As to conditions: time 4.0 day, in the assay text read “flow cytometry analysis” for “qRT-PCR analysis”. Put shortly: (§2)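 Female NCG mice, 5–6 weeks old, given 5×10^6 luciferase-tagged MV4;11 cells IV via tail vein. Randomized at log-phase disease (day 27). Dosed 150 mg/kg oral gavage daily for 4 days in MC/Tween 80 vehicle. Read-outs 48 h after the last dose, five mice per group, mean ± SEM: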

The test system of data set [5] is MV4-11. The experiment in a line: Anti-tumor activity against luciferase-tagged human MV4-11 cells xenografted in NCG mouse assessed as decreased intensity of whole body bioluminescence signal at 150 mg/kg, po administered daily for 4 days measured after 48 hrs by bioluminescence analysis. The settings on record: time 4.0 day. Type of data set: functional, organism-based. The essentials: as §2
Background: In xenograft studies the graft and the host belong to different species.

Data set [6] can be described thus: Toxicity in NCG mouse xenografted with luciferase-tagged MV4-11 cells assessed as change in body weight at 150 mg/kg, po administered daily for 4 days measured after 48 hrs. As to conditions: in vivo, 96 h, time 4 day. Type of data set: organism-based. Put shortly:
as §2

Active and inactive are the calls of the source. The calls are words filed in the database; no cut-off is given here. Where only a bound is given, the exact number is not on record here.

By clearance is commonly meant the volume of plasma or blood freed of the substance per unit of time. As a reminder, the IC50 is the midpoint of a concentration-inhibition curve. As to `C=CC(=O)N1C[C@@H]2C[C@H]1CN2S(=O)(=O)c1ccc(N2CC(CN3CCC([C@@](CN4CCC4)(c4cccc(F)c4)[C@H]4CCC[C@@H]4NC(=O)OC)CC3)(OC)C2)cc1`, the Activity was 66% at Menin (Homo sapiens) and “Non-Toxic” in [6]. The molecule further had a clearance in data set [1] of 0.945 mL/min/kg. Further, the IC50 is 51 nM with SEM cells, 110 nM in the data set with KOPN-8, 1000 nM in the data set on RS4-11 and greater than 10000 nM in the data set with HL-60. Further, the inhibition entry in the data set on MV4-11 [2] was “Active”. The molecule also registered a PPB in data set [3] of 90.7%. Also, the result with MV4-11 [4] and in the data set with MV4-11 [5] was Active.
